Experimental data as given in ChEMBL document CHEMBL4024769, “Synthesis and Investigation of Photophysical and Biological Properties of Novel S-Containing Bacteriopurpurinimides” (J Med Chem, 2017).
Active and inactive are the calls of the source. The rule behind the calls is not given here.

Assays:
[1] = Phototoxicity against mouse S37 cells assessed as cell growth inhibition preincubated for 6 hrs with subsequent 10 J/cm2 irradiation followed by incubation in absence of compound for 24 hrs by MTT assay; type: functional; settings: S37, light or radiation study
Method in brief: (§1)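 S37 cells treated with 0.05–28 μM compound added 24 h after plating. After 0.25–6 h incubation, cells were irradiated with a halogen lamp through a KS-19 filter (720 nm) at 21.0 ± 1.0 mW/cm2, 10 J/cm2, with or without removing the compound. MTT read 24 h later; 50% growth inhibition taken as the value, mean of three tests.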

[2] = Drug uptake in skin tumor of F1 mouse implanted with mouse S37 cells assessed as normalized fluorescence at 2.5 mg/kg, iv measured after 15 mins post injection in presence of He-Ne laser radiation by local fluorescence spectroscopic analysis; type: ADME, organism-based; settings: in vivo, 0.25 h
Method in brief: (§2)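 S37 sarcoma-bearing immunocompetent F1 mice (18−22 g) given PS 2.5 mg/kg iv. Animals sacrificed at 0.25, 0.5, 2, 4 and 24 h, with three animals per time point. Skin, tumor and organ samples were read ex vivo by contact local fluorescence spectroscopy under He−Ne 632.8 nm excitation. Integrated 640−900 nm emission was normalized to the backscattered laser signal to give FN.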

[3] = Drug uptake in tumor of F1 mouse implanted with mouse S37 cells assessed as normalized fluorescence units at 2.5 mg/kg, iv measured after 15 mins in presence of He-Ne laser radiation by local fluorescence spectroscopic analysis; type: ADME, organism-based, Neoplasm; settings: in vivo, 0.25 h; method in brief: as §2
[4] = Phototoxicity against mouse S37 cells implanted in F1 mouse assessed as tumor growth inhibition at 2.5 mg/kg, iv preincubated for 15 mins with subsequent 150 J/cm2 irradiation measured on day 15 post irradiation relative to control; type: functional; settings: S37, light or radiation study, read-out: TGI
Method in brief: (§3)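 S37 sarcoma mice treated on day 7 of tumor growth with compound iv; tumors 140–160 mm3 beforehand, droperidol 0.25 mg ip as anesthetic. LED irradiation at 800 ± 21 nm, 100 mW/cm2, 150 J/cm2, given 15 or 30 min after dosing. Controls got iv 0.9% NaCl. Volume = d1×d2×d3×0.52; TGI = […]×100%.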

[5] = Phototoxicity against mouse S37 cells implanted in F1 mouse assessed as tumor growth inhibition at 5 mg/kg, iv preincubated for 15 mins with subsequent 150 J/cm2 irradiation measured on day 18 post irradiation relative to control; type: functional; settings: S37, light or radiation study, read-out: TGI; method in brief: as §3
[6] = Pro-oxidant activity in 1% cremophor EL or rose Bengal assessed as singlet oxygen radical generation by measuring photo-induced fading of 4-nitroso-N,N-dimethylaniline at 6.1 uM in presence of laser radiation and histidine measured every 5 to 10 mins in presence of singlet oxygen quencher NaN3 by absorption spectroscopy; type: functional
[7] = Phototoxicity against mouse S37 cells implanted in F1 mouse assessed as tumor growth inhibition at 5 mg/kg, iv preincubated for 15 mins with subsequent 150 J/cm2 irradiation measured on day 11 post irradiation relative to control; type: functional; settings: S37, light or radiation study, read-out: TGI; method in brief: as §3
Sarcoma M1 [8] = test: Phototoxicity against rat Sarcoma M1 cells implanted in rat assessed as tumor vasculature disruption at 2.5 mg/kg, ip administered as single dose on day 11 post inoculation followed by 300 J/cm2 irradiation after 2.5 to 3 hrs measured on day 2 post photodynamic therapy by CD31 dependent immunoimgaing; type: functional, organism-based
[9] = (§4) Phototoxicity against rat Sarcoma M1 cells implanted in rat assessed as volume of tumor necrotic zones at 2.5 mg/kg, ip administered as single dose on day 11 after inoculation followed by 300 J/cm2 irradiation after 2.5 to 3 hrs measured on day 3 post photodynamic therapy (reference value: 30 +/- 4%); type: functional
Method in brief: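 Rat M1 sarcoma was implanted subcutaneously in the left thigh, with randomisation on day 10. A single 2.5 mg/kg ip dose was given on day 11, then 810 nm laser (0.51 W/cm2, 300 J/cm2, 10 min) after 2.5−3 h. Tumours were sectioned on days 1, 3 and 12 after PDT (controls days 12, 14, 23), five animals per point. Parenchyma and necrotic zone volumes were estimated on hematoxylin and eosin staining.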

[10] = Phototoxicity against mouse S37 cells assessed as cell growth inhibition preincubated for 4 hrs with subsequent 10 J/cm2 irradiation followed by incubation in absence of compound for 24 hrs by MTT assay; type: functional; settings: S37, light or radiation study; method in brief: as §1
[11] = Phototoxicity against mouse S37 cells implanted in F1 mouse assessed as tumor growth inhibition at 5 mg/kg, iv preincubated for 30 mins with subsequent 150 J/cm2 irradiation measured on day 11 post irradiation relative to control; type: functional; settings: S37, light or radiation study, read-out: TGI; method in brief: as §3
Sarcoma M1 [12] = test: Phototoxicity against rat Sarcoma M1 cells implanted in rat assessed as damage to tumor nodes at 2.5 mg/kg, ip administered as single dose on day 11 post inoculation followed by 300 J/cm2 irradiation after 2.5 to 3 hrs measured on day 2 post photodynamic therapy by hematoxylin and eosin staining based assay; type: functional, organism-based
[13] = Phototoxicity against rat Sarcoma M1 cells implanted in rat assessed as apoptotic index at 2.5 mg/kg, ip administered as single dose on day 11 after inoculation followed by 300 J/cm2 irradiation after 2.5 to 3 hrs measured on day 1 post photodynamic therapy (reference value: 0.29 +/- 0.02 %); type: functional
Method in brief: (§5)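 Rats with M1 sarcoma implanted subcutaneously in the left thigh were randomized on day 10, 25 per group. Single ip dose of 2.5 mg/kg on day 11; laser irradiation 2.5–3 h later at 810 nm, 0.51 W/cm2, 300 J/cm2, 10 min over a 1.5 cm field. Five rats sampled per time point for H&E histology, PCNA immunohistochemistry (1:200) and tumor volume. Untreated controls; Student's test, p < 0.05.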

[14] = Phototoxicity against rat Sarcoma M1 cells implanted in rat assessed as tumor volume at 2.5 mg/kg, ip administered as single dose on day 11 after inoculation followed by 300 J/cm2 irradiation after 2.5 to 3 hrs measured on day 3 post photodynamic therapy (reference value: 1.6 +/- 0.3 mm3); type: functional; method in brief: as §5
[15] = as §4, with “of PCNA-positive cells in” for “of”, “tumor parenchyma” for “tumor necrotic zones”, “value: 81” for “value: 30”, “+/- 3%)” for “+/- 4%)”; type: functional
Method in brief: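 Female rats bearing subcutaneous M1 sarcoma in the left thigh were randomised on day 10. They received 2.5 mg/kg ip on day 11. Laser irradiation (810 nm, 0.51 W/cm2, 300 J/cm2, 1.5 cm field, 10 min) followed 2.5−3 h later. PCNA-positive parenchyma was scored by immunohistochemistry (mouse anti-PCNA PC10, 1:200, biotin−extravidin−peroxidase) on post-PDT days 1, 3 and 12, with five animals per time point.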

[16] = Phototoxicity against rat Sarcoma M1 cells implanted in rat assessed as apoptotic index at 2.5 mg/kg, ip administered as single dose on day 11 after inoculation followed by 300 J/cm2 irradiation after 2.5 to 3 hrs measured on day 3 post photodynamic therapy (reference value: 0.31 +/- 0.02%); type: functional; method in brief: as §5
[17] = Phototoxicity against mouse S37 cells implanted in F1 mouse assessed as tumor growth inhibition at 5 mg/kg, iv preincubated for 30 mins with subsequent 150 J/cm2 irradiation measured on day 18 post irradiation relative to control; type: functional; settings: S37, light or radiation study, read-out: TGI; method in brief: as §3
[18] = Phototoxicity against rat Sarcoma M1 cells implanted in rat assessed as mitotic index at 2.5 mg/kg, ip administered as single dose on day 11 after inoculation followed by 300 J/cm2 irradiation after 2.5 to 3 hrs measured on day 1 post photodynamic therapy (reference value: 1.9 +/- 0.2 %); type: functional; method in brief: as §5
[19] = Phototoxicity against rat Sarcoma M1 cells implanted in rat assessed as mitotic index at 2.5 mg/kg, ip administered as single dose on day 11 after inoculation followed by 300 J/cm2 irradiation after 2.5 to 3 hrs measured on day 12 post photodynamic therapy (reference value: 1.9 +/- 0.2%); type: functional; method in brief: as §5

| Structure (SMILES) | CC50 [1] | Flu intensity [2] | Flu intensity [3] | inhibition in vivo at 2.5 mg/kg [4] | inhibition in vivo at 5 mg/kg [5] | Activity [6] | inhibition in vivo at 5 mg/kg [7] | Activity (Sarcoma M1 [8]) | Activity [9] | CC50 [10] | inhibition in vivo at 5 mg/kg [11] | Activity (Sarcoma M1 [12]) | Activity [13] | Activity [14] | Activity [15] | Activity [16] | inhibition in vivo at 5 mg/kg [17] | Activity [18] | Activity [19] |
| --- | --- | --- | --- | --- | --- | --- | --- | --- | --- | --- | --- | --- | --- | --- | --- | --- | --- | --- | --- |
| CCCO/N=C(\C)c1c(C)c2cc3nc(c4c5[nH]c(cc6nc(cc1[nH]2)[C@H](C)[C@H]6CC)c(C)c5C(=O)N(OCCC)C4=O)[C@@H](CCC(=O)OC)[C@@H]3C | 110 nM | 2.2 RU | 4.4 RU | 100% | 100% | inactive | 100% |  |  |  |  |  |  |  |  |  |  |  |  |
| CCCO/N=C(\C)c1c(C)c2cc3nc(c4c5[nH]c(cc6nc(cc1[nH]2)[C@@H](C)[C@@H]6CC)c(C)c5C(=O)N(OCCC)C4=O)[C@H](CCC(=O)NCCSSCCNC(=O)CC[C@@H]1c2nc(cc4[nH]c(cc5nc(cc6[nH]c7c2C(=O)N(OCCC)C(=O)c7c6C)[C@H](CC)[C@H]5C)c(/C(C)=N/OCCC)c4C)[C@H]1C)[C@H]3C |  |  |  |  |  |  |  | Active | 77% | 50 nM | 100% | Active | 0.39% | 0.59 mm3 | 38% | 0.43% | 100% | 1.2% | 1.78% |
